MC4R antagonist – MC4R antagonists of cAMP signaling, primary screen, cell-based, TR-FRET, antagonist arm of biased-ligand search; 360,000 compounds, 0.48% hits; MC4R-expressing cells, MTII-stimulated cAMP, LANCE TR-FRET; AID 540295, 2011; Melanocortin receptor 4 (Homo sapiens), P32245; inhibition, % at 6.5 µM;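 active = inhibition above its plate's cutoff, the mean of tested wells on that plate plus 3 SD, cut at about 29% in these data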;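 also: 0% = Melanotan II alone and 100% = Melanotan II plus saturating MCL0020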
Target sequence (P32245 whole entry, looked up): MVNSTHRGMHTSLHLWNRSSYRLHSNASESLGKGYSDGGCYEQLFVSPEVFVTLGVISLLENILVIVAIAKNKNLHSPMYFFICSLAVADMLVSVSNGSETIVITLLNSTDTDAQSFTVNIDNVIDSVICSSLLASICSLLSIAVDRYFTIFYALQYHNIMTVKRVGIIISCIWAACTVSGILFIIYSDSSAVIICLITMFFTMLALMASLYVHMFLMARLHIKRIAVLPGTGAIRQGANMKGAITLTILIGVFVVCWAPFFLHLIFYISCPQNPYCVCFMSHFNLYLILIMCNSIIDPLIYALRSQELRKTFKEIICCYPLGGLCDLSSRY
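Assay system: human MC4R-expressing U2OS cells; reagent: Melanotan II stimulation of cells; dosing: 6.5 µM single dose; timing: compound 30 min, challenge 1 h, detection 1 h; signal: TR-FRET cAMP assay; replicates: one well per compound, no replicates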
Tb MetRS inh – T. brucei MetRS inhibitors, primary screen, biochemical, luminescence. inhibition, % at 11.9 µM. 360,000 compounds, 0.4% hits. methionyl-tRNA synthetase (Trypanosoma brucei brucei). purified T. brucei MetRS, ATP depletion, Kinase-Glo luminescence;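 active = inhibition above a per-plate cutoff of the control wells' mean inhibition plus 3 SD, cut at about 5.5% in these data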;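 also: 0% = DMSO wells median and 100% = median of wells with control inhibitor compound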
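Dosing: 11.9 µM compound single dose, 0.9% DMSO; Assay system: purified T. brucei MetRS enzyme; Measured by: Kinase-Glo luciferase luminescence reporting remaining unconsumed ATP; Schedule: 15 min plus 2 h at 25 °C.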
NALP1 inh – NALP1 inflammasome inhibitors in reconstituted yeast, colorimetric, S. cerevisiae, triplicate retest; S. cerevisiae NALP1/ASC/caspase-1 growth, X-gal OD620, 72 h; inhibition, % at 10 µM; 280,000 compounds, 0.61% hits; AID 2071, 2009; in the data active = inhibition mostly above about 24%, no sharp cut-off; inactive = mostly below about 32%
NLRP3 yeast inh – NALP3 inflammasome inhibitors in reconstituted yeast, primary screen, luminescence, uHTS | AID 2825, 2010 | inhibition, % at 10 µM | Yeast reconstituted NLRP3/ASC/caspase-1, beta-gal luminescence, 24 h | 330,000 compounds, 0.39% hits;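 active = inhibition of 50% or more; inactive = inhibition below 50%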;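 also: plate controls were induced DMSO wells for no effect and uninduced yeast grown without galactose for full effect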
MC4R ag barr – MC4R agonists recruiting beta-arrestin, primary screen, cell-based, luminescence, agonist arm of biased-ligand search | Melanocortin receptor 4 (Homo sapiens), P32245 | U2OS MC4R beta-arrestin complementation; percent of melanotan II response, DMSO zero | activation, % at 8.9 µM | 360,000 compounds, 0.98% hits | AID 540308, 2011;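 active = activation above a per-plate cutoff, the mean activation of sample wells on that plate plus 3 SD, cut at about 8% in these data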
Bfl-1 A1 inh – caspase 3/7 activation in MEF A1-2A-BIM cells, primary screen, A1 inhibitor project, cell-based, luminescence, HTS; 330,000 compounds, 0.066% hits; caspase activation, % (no concentration beside the values); Caspase-Glo 3/7 luminescence, 3 h; percent of clofoctol response, vehicle zero;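 active = over half of replicate activation scores above 10%, or exactly half above 10 with the replicate mean above 10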
MC4R barr conf – MC4R beta-arrestin agonists, retest, confirmation, cell-based, luminescence, U2OS; shares compounds with MC4R ag barr; U2OS MC4R beta-arrestin recruitment; scaled DMSO 0%, Melanotan II 100%; activation, % at 8.9 µM; 2,400 compounds, 31% hits;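 active = mean activation across replicates above the hit cutoff set in the earlier primary screen, cut at about 8% in these data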
MOR-DOR barr ag – agonists of MOR-DOR heterodimerization, counter-screen for MC4R biased agonist project, cell-based, luminescence; shares compounds with MC4R ag barr; U2OS PathHunter beta-arrestin, beta-gal luminescence; percent of deltorphin B response, DMSO zero; activation, % at 9.2 µM; 2,400 compounds, 5.8% hits;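 active = mean activation across replicates exceeds the hit threshold derived in the earlier primary screen, cut at about 18% in these data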;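 also: 100% = deltorphin B at 0.9 µM final and 0% = DMSO alone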
Active calls of the source: *; · = no result given. This is a sample that favours compounds with a hit; in the whole collection about 2.5% have one here.

SMILES	MC4R antagonist	Tb MetRS inh	NALP1 inh	NLRP3 yeast inh	MC4R ag barr	Bfl-1 A1 inh	MC4R barr conf	MOR-DOR barr ag
Cn1c(SCc2ccccc2)nnc1-c1ccc2c(c1)OCO2	4	0	28	17	0	-1	·	·
COc1ccc(OC)c(NC(=O)c2cc(-c3c(C)cc(C)cc3O)n[nH]2)c1	3	0	23	15	7	0	·	·
COc1ccc(CCNC(=O)CN(c2ccccc2OC)S(C)(=O)=O)cc1OC	0	0	14	-6	-1	0	·	·
S=C(Nc1ccccc1)N1CCn2c1nc1ccccc12	-2	0	1	33	24*	0	0	·
CCOc1ccccc1NC(=O)COC(=O)C(Cc1ccccc1)NC(=O)c1ccco1 (stereo not drawn)	16	0	·	12	-1	0	·	·
Clc1ccccc1-c1cnc2sc(NCc3ccc4c(c3)OCO4)nn12	-5	0	·	·	22*	·	13*	9
CCOc1ccc(/C=C2/C(=N)N3OC(C)=CC3=NC2=O)cc1OC	2	0	5	-5	0	0	·	·
Cc1ccc(S(=O)(=O)n2ccc3cccnc32)cc1	-3	0	0	44	-1	1	·	·
COc1ccccc1N/C=C(\C#N)c1nc2ccccc2[nH]1	4	-1	-2	18	11*	0	1	5
CN1C(=O)/C(=C/c2ccc(OCc3ccc(F)cc3)cc2)NC1=S	-4	-1	1	14	20*	-1	7	13
COc1ccc(OC)c(NC(=O)c2cc(-c3cc(C)c(C)cc3O)n[nH]2)c1	-3	0	19	24	7	-3	·	·
Oc1oc(-c2ccccc2Br)nc1C=Nc1ccc(Br)cn1	2	0	13	25	21*	0	10*	3
Cc1cccc(NC(=O)c2sc3nc(-c4ccc(F)cc4)cn3c2C)n1	14	-1	-14	17	12*	0	7	5
O=C(O)c1cccnc1C(=O)N1CCc2c([nH]c3ccccc23)C1C(F)(F)F (stereo not drawn)	9	0	48	-4	5	0	·	·
O=C(Nc1cccc(Cl)c1N1CCCC1)c1ccc([N+](=O)[O-])o1	2	-1	6	12	0	0	·	·
Cc1ccc(NC(=O)CSc2nc(-c3ccco3)cc(C(F)(F)F)n2)cc1C	-21	-1	10	2	24*	0	4	4
COC(=O)c1cc2ccccc2c(-c2c(O)ccc3ccccc23)c1O	-17	0	-31	9	17*	2	13*	10
Cc1cc(C)nc(SCc2nnc(SCC(=O)Nc3ccc(Cl)c(C(F)(F)F)c3)o2)n1	10	0	14	17	11*	-1	7	9
Cc1sc(NC(=O)c2cccc(N3C(=O)CCC3=O)c2)nc1-c1ccccc1	12	0	·	13	-4	0	·	·
COC(=O)c1sc2nc(C)nc(SCC(=O)Nc3sccc3C(N)=O)c2c1C	0	0	·	16	19*	0	8	5
CCOC(=O)N1CCC2(CC1)NC(=O)c1ccccc1N2	1	0	·	·	-1	·	·	·
O=C(CCCCCn1c(SCC(=O)c2ccccc2)nc2ccccc2c1=O)NCc1ccco1	11	-1	2	19	28*	0	6	13
O=S(=O)(NCc1ccccc1)c1ccc(S(=O)(=O)N(Cc2ccccn2)Cc2ccco2)cc1	2	-2	22	-4	10*	0	6	4
O=CNc1cc(-c2cccc(F)c2)cn2c(-c3ccc(F)cc3)cnc12	17	0	·	·	12*	·	16*	4
Cc1ccc(C(=O)Nc2ccc(C(=O)/C=C/c3cccs3)cc2)cc1	9	-2	-7	18	28*	-1	2	6
SMILES	MC4R antagonist	Tb MetRS inh	NALP1 inh	NLRP3 yeast inh	MC4R ag barr	Bfl-1 A1 inh	MC4R barr conf	MOR-DOR barr ag
CN(C)CCN(C(=O)/C=C/c1cccs1)c1nc2c(F)cc(F)cc2s1	8	0	59*	31	21*	17*	5	14
COCCN1C(=O)c2oc3ccccc3c(=O)c2C1c1ccc(OC)c(OC)c1 (stereo not drawn)	6	0	23	17	0	-1	·	·
Nc1c(C(=O)Nc2ccc(S(=O)(=O)N3CCCC3)cc2)sc2nc3ccc(OC(F)(F)F)cc3cc12	16	0	18	-4	14*	15*	12*	14
Cc1cc(N2CCN(C(=O)c3ccco3)CC2)n2nc(-c3cccc(Cl)c3)cc2n1	-7	0	12	20	26*	0	31*	7
NC(=O)NC(=O)Nc1ccccc1Cl	-4	1	18	0	-2	-1	·	·
CCOCC(=O)Nc1c(C(=O)Nc2ccc(OC)cc2OC)oc2ccccc12	3	0	·	17	13*	-1	9.9*	6
CCCCOc1ccc(/C=N/NC(=S)Nc2cc(C)ccc2C)cc1	1	-1	8	12	12*	1	5	4
Cc1ccccc1OCC(=O)Nc1ccc2c(c1)C(=O)c1ccccc1C2=O	2	-1	20	1	22*	-1	8.9*	4
C=CCNCCCCOc1ccc(Br)cc1C	0	4	48	16	-1	2	·	·
C/C=C(/C)C(=O)OC1CC(C)(C)C[C@H]2C3=CC[C@@H]4[C@@]5(C)CCC(O[C@@H]6O[C@@H](C(=O)O)[C@@H](O)C(O[C@@H]7OC[C@H](O)[C@@H](O)[C@@H]7O[C@@H]7OC(CO)C(O)[C@@H](O)[C@@H]7O)C6O[C@@H]6OC(CO)C(O)C(O)C6O)[C@@](C)(CO)[C@@H]5CC[C@]4(C)[C@]3(C)CC(O)[C@@]12CO (stereo partly drawn)	27	0	·	-7	9.9*	1	8.6*	4
Cc1ccc(NC(=O)n2ncc3c(C)cccc32)cc1F	0	-1	20	13	-1	-1	·	·
N#Cc1ccc(S(=O)(=O)N2CCCCC2c2cc(C(=O)N3CCOCC3)no2)cc1 (stereo not drawn)	9	0	·	·	0	·	·	·

Compound activity deposited in PubChem BioAssay by several laboratories.
